Assay results published in ChEMBL document CHEMBL2321866 (J Med Chem, 2013).
pEC50, pKi: −log10 of the molar value. Active and inactive are the calls of the source. The calls are words filed in the database; no cut-off is given here.

Tests used:
Homo sapiens = species on record: Homo sapiens; assay: Selectivity index, ratio of Ki for CB1 receptor (unknown origin) to Ki for CB2 receptor (unknown origin)
Cannabinoid receptor 1 = Cannabinoid receptor 1 (Homo sapiens, UniProt P21554)
Cannabinoid receptor 2 [1] = target: T1, Cannabinoid receptor 2 (Homo sapiens, UniProt P34972); assay: Displacement of [3H]CP-55,940 from CB2 receptor (unknown origin) after 1 hr by scintillation counting analysis; settings: for pKi: read-out: Ki
T1 sequence (P34972 whole entry): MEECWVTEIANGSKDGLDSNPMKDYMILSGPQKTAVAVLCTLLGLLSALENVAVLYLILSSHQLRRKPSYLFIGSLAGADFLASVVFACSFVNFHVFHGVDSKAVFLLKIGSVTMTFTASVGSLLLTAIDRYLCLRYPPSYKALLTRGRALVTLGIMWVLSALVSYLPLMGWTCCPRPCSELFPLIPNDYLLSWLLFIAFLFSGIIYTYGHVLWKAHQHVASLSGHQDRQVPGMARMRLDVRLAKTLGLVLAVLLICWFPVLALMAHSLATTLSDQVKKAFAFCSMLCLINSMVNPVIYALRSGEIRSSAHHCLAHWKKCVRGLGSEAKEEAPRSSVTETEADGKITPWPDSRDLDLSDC

RAW264.7 [2] = assay: Cytotoxicity against mouse RAW264.7 cells assessed as cell viability at 2.5 uM after 3 days by MTT assay relative to vehicle-treated control; assay type: cell-based; settings: raw264.7, 72 h
How it was run: (§1)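 Survival measured by MTT and expressed as percent of vehicle control. Mean ± S.E.M. of experiments run in triplicate.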

RAW264.7 [3] = assay: Inhibition of RANKL-induced osteoclastogenesis in mouse RAW264.7 cells at 0.1 uM after 5 days by TRAP assay relative to control; assay type: functional; settings: RAW264.7, 120 h
How it was run: (§2)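 RAW 264.7 murine monocytic cells were seeded at 3 × 10^3 per well and cultured 24 h in αMEM with 10% FBS. Medium was then replaced with the same medium containing RANKL (15 ng/mL) plus test compound. […] Mean of three experiments, each in triplicate.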

RAW264.7 [4] = assay: Cytotoxicity against mouse RAW264.7 cells assessed as cell viability at 5 uM after 3 days by MTT assay; assay type: cell-based; settings: raw264.7, 72 h; how it was run: as §1
RAW264.7 [5] = assay: Inhibition of RANKL-induced osteoclastogenesis in mouse RAW264.7 cells at 10 uM after 5 days by TRAP assay relative to control; assay type: functional; settings: RAW264.7, 120 h; how it was run: as §2
RAW264.7 [6] = assay: Cytotoxicity against mouse RAW264.7 cells assessed as cell viability at 5 to 10 uM after 3 days by MTT assay; assay type: cell-based; settings: raw264.7, 72 h; how it was run: as §1
Cannabinoid receptor 2 [7] = target: T1, Cannabinoid receptor 2; assay: Inverse agonist activity at human CB2 receptor expressed in CHO cells assessed as increase in forskolin-induced cAMP production after 45 mins in presence of phosphodiesterase inhibitor RO20-1724; assay type: functional, cell-based
RAW264.7 [8] = assay: Inhibition of RANKL-induced osteoclastogenesis in mouse RAW264.7 cells after 5 days by TRAP assay; assay type: functional, cell-based
How it was run: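 RAW 264.7 cells, 3×10^3 per well, grown 24 h in αMEM/10% FBS, then switched to medium with RANKL (15 ng/mL) plus compound (0.1–10 µM). After 5 days cells fixed and TRAP-stained; TRAP+ cells with more than three nuclei scored as osteoclasts. Mean of three experiments in triplicate.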

RAW264.7 [9] = assay: Inhibition of RANKL-induced osteoclastogenesis in mouse RAW264.7 cells at 1 uM after 5 days by TRAP assay relative to control; assay type: functional; how it was run: as §2
RAW264.7 [10] = assay: Cytotoxicity against mouse RAW264.7 cells assessed as cell viability at […] after 3 days by MTT assay; assay type: cell-based; settings: raw264.7, 72 h

Cannabinoid receptor 1, sequence (P21554 whole entry): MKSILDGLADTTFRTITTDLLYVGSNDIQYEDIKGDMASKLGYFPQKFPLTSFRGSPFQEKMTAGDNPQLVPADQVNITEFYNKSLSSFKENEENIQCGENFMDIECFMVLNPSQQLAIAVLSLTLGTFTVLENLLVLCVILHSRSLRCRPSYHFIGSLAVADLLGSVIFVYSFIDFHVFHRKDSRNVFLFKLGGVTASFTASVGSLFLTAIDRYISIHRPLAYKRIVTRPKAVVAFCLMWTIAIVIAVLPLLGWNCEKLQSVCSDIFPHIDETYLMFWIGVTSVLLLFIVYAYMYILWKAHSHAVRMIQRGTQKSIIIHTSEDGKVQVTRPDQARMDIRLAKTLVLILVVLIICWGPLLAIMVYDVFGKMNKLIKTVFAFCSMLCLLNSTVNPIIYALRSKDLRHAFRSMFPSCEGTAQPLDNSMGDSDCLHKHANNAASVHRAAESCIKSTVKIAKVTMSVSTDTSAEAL

Row | SMILES | Ratio Ki (Homo sapiens) | pKi (Cannabinoid receptor 2 [1]) | further results
1 | CCN(CC)c1ccc(CN(C(=O)Cc2ccccc2)[C@]23C[C@H]4C[C@H](C[C@H](C4)C2)C3)cc1 | > 333 | 7.42 | pKi (Cannabinoid receptor 1): < 4.70
2 | CCN(CC)c1ccc(CN([C@]23C[C@H]4C[C@H](C[C@H](C4)C2)C3)S(=O)(=O)c2ccccc2)cc1 | 130 | 7.08 | pKi (Cannabinoid receptor 1): 4.96
3 | CCN(CC)c1ccc(CN(C(=O)C2CCCCC2)[C@]23C[C@H]4C[C@H](C[C@H](C4)C2)C3)cc1 | > 571 | 7.46 | pKi (Cannabinoid receptor 1): < 4.70
4 | CCCCCCCC(=O)N(CCCCCCC)Cc1ccc(N(CC)CC)cc1 |  | < 4.70 | 
5 | CCCCCCCN(Cc1ccc(N(CC)CC)cc1)C(=O)Cc1ccc(Cl)cc1 |  | 6.16 | 
6 | CCN(CC)c1ccc(CN(C(=O)Cc2ccc(Cl)cc2)c2ccc(Cl)cc2)cc1 | 147 | 6.87 | 
7 | CCN(CC)c1ccc(CN([C@]23C[C@H]4C[C@H](C[C@H](C4)C2)C3)S(=O)(=O)c2ccc(Cl)cc2)cc1 | 11 | 6.76 | pKi (Cannabinoid receptor 1): 5.69
8 | CCN(CC)c1ccc(CN(c2ccc(C)cc2)S(=O)(=O)c2ccc(OC)cc2)cc1 | 2590 | 9.30 | Activity (RAW264.7 [2]): Non-toxic; inhibition at 0.1 µM (RAW264.7 [3]): 46%; Activity (RAW264.7 [4]): Toxic; inhibition at 10 µM (RAW264.7 [5]): 100%; Activity (RAW264.7 [6]): Toxic; pEC50 (Cannabinoid receptor 2 [7]): 7.37; inhibition (RAW264.7 [8]): Dose-dependent effect; inhibition at 1 µM (RAW264.7 [9]; RAW264.7, 120 h): 97%
9 | CCN(CC)c1ccc(CN([C@]23C[C@H]4C[C@H](C[C@H](C4)C2)C3)S(=O)(=O)c2ccc(C(C)C)cc2)cc1 |  | 6.34 | 
10 | CCCCCCCN(Cc1ccc(N(CC)CC)cc1)C(=O)C1CCCCC1 |  | 6.67 | 
11 | CCCCCCCC(=O)N(Cc1ccc(N(CC)CC)cc1)[C@]12C[C@H]3C[C@H](C[C@H](C3)C1)C2 |  | 6.20 | 
12 | CCCCCCCN(Cc1ccc(N(CC)CC)cc1)S(=O)(=O)CCCC |  |  | Ki (Cannabinoid receptor 2 [1]; read-out: pKi (converted)): 697 nM
13 | CCN(CC)c1ccc(CN([C@]23C[C@H]4C[C@H](C[C@H](C4)C2)C3)S(=O)(=O)c2cccc(C)c2)cc1 |  | 7.72 | Activity (RAW264.7 [10]): Non-toxic; inhibition at 10 µM (RAW264.7 [5]): > 95%; inhibition (RAW264.7 [8]): Dose-dependent effect; pKi (Cannabinoid receptor 1): 5.08
14 | CCN(CC)c1ccc(CN(c2ccc(Cl)cc2)S(=O)(=O)c2ccc(OC)cc2)cc1 | > 1430 | 7.85 | Activity (RAW264.7 [10]): Non-toxic; Activity (RAW264.7 [2]): Non-toxic; Activity (RAW264.7 [4]): Toxic; inhibition at 10 µM (RAW264.7 [5]): > 95%; Activity (RAW264.7 [6]): Toxic; pEC50 (Cannabinoid receptor 2 [7]): 7.79; inhibition (RAW264.7 [8]): Dose-dependent effect; pKi (Cannabinoid receptor 1): < 4.70; inhibition (RAW264.7 [9]): Active
15 | CCN(CC)c1ccc(CN(c2ccc(Cl)cc2)S(=O)(=O)c2ccc(F)cc2)cc1 | 15 | 7.14 | 
16 | CCN(CC)c1ccc(CN[C@]23C[C@H]4C[C@H](C[C@H](C4)C2)C3)cc1 |  | 4.70 | 
17 | CCN(CC)c1ccc(CN([C@]23C[C@H]4C[C@H](C[C@H](C4)C2)C3)S(=O)(=O)c2ccc(C)cc2)cc1 |  |  | pKi (Cannabinoid receptor 1): < 4.70
18 | CCN(CC)c1ccc(CN(C(=O)Cc2ccc(Cl)cc2)[C@]23C[C@H]4C[C@H](C[C@H](C4)C2)C3)cc1 |  |  | pKi (Cannabinoid receptor 1): < 4.70
19 | CCN(CC)c1ccc(CN([C@]23C[C@H]4C[C@H](C[C@H](C4)C2)C3)S(=O)(=O)c2ccc(F)cc2)cc1 |  | 7.60 | pEC50 (Cannabinoid receptor 2 [7]): 6.57; pKi (Cannabinoid receptor 1): 5.37
20 | CCN(CC)c1ccc(CN(C(=O)Cc2ccc(Cl)cc2)c2ccc(C)cc2)cc1 | 29 | 6.97 | 
21 | CCN(CC)c1ccc(CN([C@]23C[C@H]4C[C@H](C[C@H](C4)C2)C3)S(=O)(=O)c2ccc(OC)cc2)cc1 |  | 6.86 | 

More lines, main results first:

Row | Ratio Ki (Homo sapiens) | pKi (Cannabinoid receptor 2 [1]) | SMILES | further results
22 |  | 8.27 | CCN(CC)c1ccc(CN(c2ccc(C)cc2)S(=O)(=O)c2ccc(C)cc2)cc1 | 
23 |  | 5.89 | CCCCCCCN(Cc1ccc(N(CC)CC)cc1)C(=O)c1ccc(N(C)C)cc1 | 
24 | 3.7 | 7.43 | CCN(CC)c1ccc(CN(c2ccc(Cl)cc2)S(=O)(=O)c2ccc(C)cc2)cc1 | 
25 | 782 | 8.37 | CCN(CC)c1ccc(CN(c2ccc(C)cc2)S(=O)(=O)c2ccc(C(C)C)cc2)cc1 | 
26 | 26 | 6.72 | Cc1ccc(S(=O)(=O)N(CCc2ccc(Cl)cc2)S(=O)(=O)c2ccc(C)cc2)cc1 | 
27 |  | 5.88 | CCCCCCCN(Cc1ccc(N(CC)CC)cc1)C(=O)Cc1ccccc1 | 
28 |  | 5.28 | CCCCCCCN(Cc1ccc(N(CC)CC)cc1)S(=O)(=O)c1ccc(OC)cc1 | 
29 |  | 5.17 | CCN(CC)c1ccc(CNc2ccc(Cl)cc2)cc1 | 
30 |  | 4.89 | CCCCCCCN(Cc1ccc(N(CC)CC)cc1)S(=O)(=O)c1ccc(C(C)C)cc1 | 
31 |  | 8.52 | CCN(CC)c1ccc(CN(c2ccc(C)cc2)S(=O)(=O)c2ccc(Cl)cc2)cc1 | 
32 | 0.9 | 6.65 | CCN(CC)c1ccc(CN(C(=O)C2CCCCC2)c2ccc(C)cc2)cc1 | 
33 |  | 6.56 | CCCCCCCN(Cc1ccc(N(CC)CC)cc1)S(=O)(=O)Cc1ccccc1 | 
34 |  | 5.96 | CCCCCCCN(Cc1ccc(N(CC)CC)cc1)S(=O)(=O)c1ccc(F)cc1 | 
35 |  | 5.64 | CCCCCCCN(Cc1ccc(N(CC)CC)cc1)S(=O)(=O)c1cccc(C)c1 | 
36 | 37 | 8.24 | CCN(CC)c1ccc(CN(c2ccc(C)cc2)S(=O)(=O)c2cccc(C)c2)cc1 | 
37 | 183 | 7.44 | CCN(CC)c1ccc(CN(c2ccc(Cl)cc2)S(=O)(=O)c2ccc(Cl)cc2)cc1 | 
38 | 151 | 8.47 | CCN(CC)c1ccc(CN(c2ccc(C)cc2)S(=O)(=O)c2ccccc2)cc1 | pEC50 (Cannabinoid receptor 2 [7]): 6.22
39 | 153 | 8.25 | CCN(CC)c1ccc(CN(c2ccc(C)cc2)S(=O)(=O)c2ccc(F)cc2)cc1 | 
40 | 121 | 6.79 | CCN(CC)c1ccc(CN(C(=O)C2CCCCC2)c2ccc(Cl)cc2)cc1 | pKi (Cannabinoid receptor 1): < 4.70
41 |  | 8.55 | CCN(CC)c1ccc(CN(c2ccc(Cl)cc2)S(=O)(=O)c2cccc(C)c2)cc1 | 
42 |  | < 4.70 | CCCCCCCN(Cc1ccc(N(CC)CC)cc1)S(=O)(=O)c1ccc(OC(C)C)cc1 | 
43 |  | 5.17 | CCCCCCCN(Cc1ccc(N(CC)CC)cc1)S(=O)(=O)c1ccc(Cl)cc1 | 
44 | > 277 | 7.14 | CCN(CC)c1ccc(CN(C(=O)Cc2ccccc2)c2ccc(C)cc2)cc1 | pKi (Cannabinoid receptor 1): < 4.70
45 |  | 6.65 | CCN(CC)c1ccc(CN(c2ccc(Cl)cc2)S(=O)(=O)c2ccc(C(C)C)cc2)cc1 | 
